ChEMBL document CHEMBL3120119, “Development of novel tetrahydrothieno[2,3-c]pyridine-3-carboxamide based Mycobacterium tuberculosis pantothenate synthetase inhibitors: molecular hybridization from known antimycobacterial leads” (Bioorg Med Chem, 2014)
pIC50: −log10 of the molar value. In brackets after ≈: the same amount, converted by molar mass.

Columns and labels:
Pantothenate synthetase = molecular target: T1, Pantothenate synthetase (Mycobacterium tuberculosis, UniProt P9WIL5); test: Inhibition of Mycobacterium tuberculosis pantothenate synthetase expressed in Escherichia coli BL21 (DE3)
T1 sequence (P9WIL5 whole entry): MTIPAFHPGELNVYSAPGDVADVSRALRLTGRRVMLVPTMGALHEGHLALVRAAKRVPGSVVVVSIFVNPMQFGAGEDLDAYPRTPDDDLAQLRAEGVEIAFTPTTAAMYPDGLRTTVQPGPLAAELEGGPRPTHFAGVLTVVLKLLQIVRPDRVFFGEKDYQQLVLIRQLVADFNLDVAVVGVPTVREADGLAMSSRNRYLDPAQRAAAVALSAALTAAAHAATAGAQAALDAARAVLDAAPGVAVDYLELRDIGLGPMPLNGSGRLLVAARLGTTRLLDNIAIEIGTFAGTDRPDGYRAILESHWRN
In short: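 panC (Rv3602c) cloned into E. coli BL21(DE3). Coupled assay: reagent mix of NADH, pantoic acid, β-alanine, ATP, phosphoenolpyruvate, MgCl2, myokinase, pyruvate kinase, lactate dehydrogenase; reaction started with PS; A340 read every 12 s for 120 s.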

[1] = Cytotoxicity against mouse RAW264.7 cells at 50 uM after 72 hrs by MTT assay; assay type: cell-based; settings: read-out: INH
[2] = tested on: Mycobacterium tuberculosis; test: Antimycobacterial activity against Mycobacterium tuberculosis H37Rv ATCC 27294 after 28 days by agar dilution method; assay type: functional; settings: H37Rv ATCC 27294, 672 h
In short: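 Agar dilution on Middlebrook 7H11 agar tubes with OADC, drug 50 to 0.78 µg/mL, in duplicate. Inoculum from fresh slants adjusted to 1 mg/mL wet weight in 0.05% Tween 80 saline, diluted 10^-2 (~10^7 cfu/mL); 5 µL spotted. Incubated 37 °C, MIC read after 28 days.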

[3] = molecular target: T2, Pantothenate synthetase (Mycobacterium tuberculosis) (UniProt P9WIL5); test: Binding affinity to Mycobacterium tuberculosis pantothenate synthetase expressed in Escherichia coli BL21 (DE3) assessed as increase in thermal stability
T2 sequence (whole entry): T1 sequence (P9WIL5 whole entry)
In short: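 Differential scanning fluorimetry: protein–ligand complexes heated from 25 °C to 95 °C in 0.1 °C steps with SYPRO Orange dye; melting temperature shift relative to native protein recorded.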

Row | Compound | pIC50 (Pantothenate synthetase) | cytotoxicity at 72 h, 50 µM [1] [%] | MIC [2] [µM] | Tm [3] [°C]
1 | NC(=O)c1c(NC(=O)c2ccc([N+](=O)[O-])o2)sc2c1CCN(C(=S)Nc1ccc([N+](=O)[O-])cc1)C2 | 4.73 | 28.2 | 24.2 (≈ 12.5 µg/mL) | –
2 | NC(=O)c1c(NC(=O)c2ccc([N+](=O)[O-])s2)sc2c1CCN(C(=O)Nc1ccc(Cl)cc1)C2 | 4.99 | 24.4 | 12.3 (≈ 6.23 µg/mL) | –
3 | NC(=O)c1c(NC(=O)c2ccc([N+](=O)[O-])s2)sc2c1CCN(C(=O)NCc1ccccc1)C2 | 4.74 | 26.1 | 25.7 (≈ 12.5 µg/mL) | –
4 | NC(=O)c1c(NC(=O)c2ccc([N+](=O)[O-])s2)sc2c1CCN(C(=S)Nc1ccc(F)cc1)C2 | 4.99 | 26.8 | 12.3 (≈ 6.24 µg/mL) | –
5 | CC[C@@H](CO)NCCN[C@@H](CC)CO [ETHAMBUTOL] | < 4.60 | – | 7.64 (≈ 1.56 µg/mL) | –
6 | NC(=O)c1c(NC(=O)c2ccc([N+](=O)[O-])o2)sc2c1CCN(S(=O)(=O)c1ccc(Br)cc1)C2 | < 4.60 | – | 45 (≈ 25 µg/mL) | –
7 | COc1ccc(S(=O)(=O)N2CCc3c(sc(NC(=O)c4ccc([N+](=O)[O-])s4)c3C(N)=O)C2)cc1 | 4.72 | 24.5 | 23.9 (≈ 12.5 µg/mL) | –
8 | NNC(=O)c1ccncc1 [ISONIAZID] | < 4.60 | – | 0.72 (≈ 0.0987 µg/mL) | –
9 | CC(=O)N1CCc2c(sc(NC(=O)c3cccs3)c2C(N)=O)C1 | < 4.60 | – | 9.15 (≈ 3.2 µg/mL) | –
10 | NC(=O)c1c(NC(=O)c2ccc([N+](=O)[O-])s2)sc2c1CCN(C(=S)Nc1ccc([N+](=O)[O-])cc1)C2 | 5.04 | 28.6 | 11.7 (≈ 6.24 µg/mL) | –
11 | NC(=O)c1c(NC(=O)c2ccc([N+](=O)[O-])s2)sc2c1CCN(C(=S)Nc1ccc(Cl)cc1)C2 | 5.20 | 21.4 | 11.9 (≈ 6.24 µg/mL) | –
12 | NC(=O)c1c(NC(=O)c2ccc([N+](=O)[O-])o2)sc2c1CCN(C(=S)Nc1ccc(Cl)cc1)C2 | 4.72 | 24.7 | 24.7 (≈ 12.5 µg/mL) | –
13 | CC(=O)c1ccc(S(=O)(=O)N2CCc3c(sc(NC(=O)c4ccc([N+](=O)[O-])o4)c3C(N)=O)C2)cc1 | < 4.60 | – | 48.2 (≈ 25 µg/mL) | –
14 | NC(=O)c1c(NC(=O)c2ccc([N+](=O)[O-])o2)sc2c1CCN(C(=O)Nc1ccc([N+](=O)[O-])cc1)C2 | 4.70 | 36.1 | 24.9 (≈ 12.5 µg/mL) | –
15 | NC(=O)c1c(NC(=O)c2ccc([N+](=O)[O-])o2)sc2c1CCN(S(=O)(=O)c1ccc(F)cc1)C2 | 4.76 | 22.1 | 25.2 (≈ 12.5 µg/mL) | –
16 | COc1ccc(NC(=O)N2CCc3c(sc(NC(=O)c4ccc([N+](=O)[O-])s4)c3C(N)=O)C2)cc1 | 4.84 | 20.9 | 24.9 (≈ 12.5 µg/mL) | –
17 | COc1ccc(NC(=O)N2CCc3c(sc(NC(=O)c4ccc([N+](=O)[O-])o4)c3C(N)=O)C2)cc1 | 4.82 | – | 53.2 (≈ 25.8 µg/mL) | –
18 | NC(=O)c1c(NC(=O)c2ccc([N+](=O)[O-])s2)sc2c1CCN(S(=O)(=O)c1ccc([N+](=O)[O-])cc1)C2 | 5.23 | 29.2 | 9.28 (≈ 4.99 µg/mL) | 50.4
19 | NC(=O)c1c(NC(=O)c2ccc([N+](=O)[O-])o2)sc2c1CCN(C(=S)Nc1ccc(F)cc1)C2 | 4.68 | 28.1 | 25.5 (≈ 12.5 µg/mL) | –
20 | NC(=O)c1c(NC(=O)c2ccc([N+](=O)[O-])s2)sc2c1CCN(C(=O)Nc1ccc([N+](=O)[O-])cc1)C2 | 5.01 | 33.6 | 12.1 (≈ 6.24 µg/mL) | –
21 | NC(=O)c1c(NC(=O)c2ccc([N+](=O)[O-])o2)sc2c1CCN(S(=O)(=O)c1ccc([N+](=O)[O-])cc1)C2 | < 4.60 | – | 47.9 (≈ 25 µg/mL) | –
22 | NC(=O)c1c(NC(=O)c2ccc([N+](=O)[O-])o2)sc2c1CCN(C(=S)NCc1ccccc1)C2 | 4.77 | 18.1 | 26.5 (≈ 12.9 µg/mL) | –
23 | NC(=O)c1c(NC(=O)c2ccc([N+](=O)[O-])s2)sc2c1CCN(S(=O)(=O)c1ccc(Br)cc1)C2 | 4.85 | 26.8 | 21.9 (≈ 12.5 µg/mL) | –
24 | CC(=O)c1ccc(S(=O)(=O)N2CCc3c(sc(NC(=O)c4ccc([N+](=O)[O-])s4)c3C(N)=O)C2)cc1 | < 4.60 | – | 46.7 (≈ 25 µg/mL) | –
25 | NC(=O)c1c(NC(=O)c2ccc([N+](=O)[O-])s2)sc2c1CCN(C(=S)NCc1ccccc1)C2 | 4.88 | 22.2 | 19.9 (≈ 9.99 µg/mL) | –
26 | NC(=O)c1c(NC(=O)c2ccc([N+](=O)[O-])o2)sc2c1CCN(C(=O)NCc1ccccc1)C2 | 4.85 | 24.3 | 26.6 (≈ 12.5 µg/mL) | –
27 | COc1ccc(S(=O)(=O)N2CCc3c(sc(NC(=O)c4ccc([N+](=O)[O-])o4)c3C(N)=O)C2)cc1 | 4.69 | 19.4 | 24.6 (≈ 12.5 µg/mL) | –
28 | NC(=O)c1c(NC(=O)c2ccc([N+](=O)[O-])o2)sc2c1CCN(C(=O)Nc1ccc(Cl)cc1)C2 | < 4.60 | – | 51 (≈ 25 µg/mL) | –
29 | NC(=O)c1c(NC(=O)c2ccc([N+](=O)[O-])s2)sc2c1CCN(S(=O)(=O)c1ccc(F)cc1)C2 | 4.93 | 30.2 | 12.2 (≈ 6.24 µg/mL) | –
